Measured values published in ChEMBL document CHEMBL1145087 (J Med Chem, 2003).

What was measured:
Progesterone receptor [1] = biological target: T1, Progesterone receptor (Homo sapiens, UniProt P06401); test: Binding affinity towards human progesterone receptor A isoform using progesterone as radioligand
T1 sequence (P06401 whole entry): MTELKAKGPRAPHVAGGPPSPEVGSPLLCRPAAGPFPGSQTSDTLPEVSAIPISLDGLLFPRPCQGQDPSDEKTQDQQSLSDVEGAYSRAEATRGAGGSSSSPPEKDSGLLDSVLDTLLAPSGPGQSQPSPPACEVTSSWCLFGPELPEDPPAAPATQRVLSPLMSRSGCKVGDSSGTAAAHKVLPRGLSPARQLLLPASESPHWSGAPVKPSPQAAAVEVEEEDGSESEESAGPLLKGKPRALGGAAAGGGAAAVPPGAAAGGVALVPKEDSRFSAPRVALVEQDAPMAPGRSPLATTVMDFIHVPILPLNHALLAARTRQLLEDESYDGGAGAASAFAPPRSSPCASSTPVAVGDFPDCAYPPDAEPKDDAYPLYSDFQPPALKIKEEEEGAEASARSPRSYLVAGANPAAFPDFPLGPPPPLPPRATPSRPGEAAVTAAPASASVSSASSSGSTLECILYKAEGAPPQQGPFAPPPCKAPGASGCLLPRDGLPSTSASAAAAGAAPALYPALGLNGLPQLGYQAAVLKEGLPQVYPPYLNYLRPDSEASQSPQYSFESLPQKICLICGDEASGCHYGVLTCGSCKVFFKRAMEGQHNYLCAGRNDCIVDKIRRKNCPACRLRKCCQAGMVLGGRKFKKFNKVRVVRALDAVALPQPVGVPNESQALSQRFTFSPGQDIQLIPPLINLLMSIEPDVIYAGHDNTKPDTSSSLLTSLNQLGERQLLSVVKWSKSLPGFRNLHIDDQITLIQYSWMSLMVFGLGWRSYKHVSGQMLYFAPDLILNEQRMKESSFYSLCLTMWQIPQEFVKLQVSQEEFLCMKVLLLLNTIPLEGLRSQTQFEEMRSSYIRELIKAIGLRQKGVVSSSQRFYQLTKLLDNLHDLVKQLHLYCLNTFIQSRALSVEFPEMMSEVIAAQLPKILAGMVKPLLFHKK

Homo sapiens [2] = species: Homo sapiens; test: Relative potency for human glucocorticoid and progesterone receptors
Glucocorticoid receptor [3] = biological target: T2, Glucocorticoid receptor (Homo sapiens, UniProt P04150); test: Inhibition of Dexamethasone binding to human glucocorticoid receptor expressed in baculovirus […] cells
T2 sequence (P04150 whole entry): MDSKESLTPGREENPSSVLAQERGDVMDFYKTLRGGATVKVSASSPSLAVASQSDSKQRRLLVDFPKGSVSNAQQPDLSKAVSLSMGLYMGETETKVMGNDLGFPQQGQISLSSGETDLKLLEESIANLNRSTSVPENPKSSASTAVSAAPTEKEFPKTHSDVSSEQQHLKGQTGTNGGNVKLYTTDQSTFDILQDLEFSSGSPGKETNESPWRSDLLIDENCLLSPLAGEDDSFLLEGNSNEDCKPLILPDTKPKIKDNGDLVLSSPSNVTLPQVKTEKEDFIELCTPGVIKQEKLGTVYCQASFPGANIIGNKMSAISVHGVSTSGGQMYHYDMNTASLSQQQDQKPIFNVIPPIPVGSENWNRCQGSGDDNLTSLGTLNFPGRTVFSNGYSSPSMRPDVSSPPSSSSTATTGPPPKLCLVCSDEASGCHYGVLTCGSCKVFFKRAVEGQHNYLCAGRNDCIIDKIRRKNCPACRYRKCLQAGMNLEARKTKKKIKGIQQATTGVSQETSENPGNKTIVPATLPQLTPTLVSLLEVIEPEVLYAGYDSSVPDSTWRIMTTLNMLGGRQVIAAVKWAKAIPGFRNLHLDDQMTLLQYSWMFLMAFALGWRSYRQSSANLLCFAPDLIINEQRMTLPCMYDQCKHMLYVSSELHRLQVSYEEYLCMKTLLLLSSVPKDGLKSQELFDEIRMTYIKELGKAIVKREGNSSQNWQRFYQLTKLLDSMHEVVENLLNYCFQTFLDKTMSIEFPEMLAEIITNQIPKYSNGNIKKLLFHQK

Glucocorticoid receptor [4] = biological target: T2, Glucocorticoid receptor
Progesterone receptor [5] = biological target: T1, Progesterone receptor; test: Agonistic activity against human progesterone receptor in T47D breast cancer cells; type: functional, cell-based
Homo sapiens [6] = species: Homo sapiens; test: Relative potency for human mineralocorticoid and progesterone receptors
[7] = biological target: T3, Progesterone receptor (Homo sapiens) (UniProt P06401); test: Percent agonistic effect towards human progesterone receptor in CV-1 cells; type: functional, cell-based
T3 sequence (whole entry): T1 sequence (P06401 whole entry)

Homo sapiens [8] = species: Homo sapiens; test: Relative potency for human estrogen and progesterone receptors
[9] = biological target: T4, Mineralocorticoid receptor (Homo sapiens, UniProt P08235); test: Inhibitory activity against human Mineralocorticoid receptor
T4 sequence (P08235 whole entry): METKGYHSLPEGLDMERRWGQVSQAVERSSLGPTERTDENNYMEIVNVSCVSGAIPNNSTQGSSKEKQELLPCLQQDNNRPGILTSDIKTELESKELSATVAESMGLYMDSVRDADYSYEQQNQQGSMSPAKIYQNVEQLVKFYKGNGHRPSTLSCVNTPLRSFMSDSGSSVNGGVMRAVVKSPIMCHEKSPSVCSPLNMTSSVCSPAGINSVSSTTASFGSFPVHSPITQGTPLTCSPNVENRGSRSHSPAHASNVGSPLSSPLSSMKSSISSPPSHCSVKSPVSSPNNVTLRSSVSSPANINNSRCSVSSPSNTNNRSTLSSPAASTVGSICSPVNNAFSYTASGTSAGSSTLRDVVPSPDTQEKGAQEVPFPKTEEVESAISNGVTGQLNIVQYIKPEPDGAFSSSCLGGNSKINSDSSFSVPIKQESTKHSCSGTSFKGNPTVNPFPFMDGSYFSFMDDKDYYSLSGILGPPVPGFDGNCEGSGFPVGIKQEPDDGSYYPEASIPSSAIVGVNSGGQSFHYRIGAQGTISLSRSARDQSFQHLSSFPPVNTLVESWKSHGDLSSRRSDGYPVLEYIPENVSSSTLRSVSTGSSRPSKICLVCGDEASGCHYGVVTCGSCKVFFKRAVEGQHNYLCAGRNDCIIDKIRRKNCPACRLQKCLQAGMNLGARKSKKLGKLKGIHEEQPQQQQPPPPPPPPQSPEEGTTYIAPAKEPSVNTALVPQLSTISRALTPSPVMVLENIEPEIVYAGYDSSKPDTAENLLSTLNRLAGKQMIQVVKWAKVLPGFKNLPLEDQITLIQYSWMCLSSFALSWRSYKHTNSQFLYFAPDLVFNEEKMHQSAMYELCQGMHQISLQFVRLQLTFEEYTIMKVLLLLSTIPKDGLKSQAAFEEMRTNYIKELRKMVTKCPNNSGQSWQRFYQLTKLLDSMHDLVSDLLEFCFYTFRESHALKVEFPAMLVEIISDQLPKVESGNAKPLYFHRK

Estrogen receptor = Estrogen receptor (Homo sapiens, UniProt Q92731+P03372); test: Antagonistic efficacy against human estrogen receptor; type: functional
In short: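 Cotransfection LUC reporter assay for hER. Antagonist efficacy is the % maximal inhibition of a standard agonist (estradiol is the reference agonist for hER) applied at its EC50.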

Progesterone receptor [10] = biological target: T1, Progesterone receptor; test: Agonistic activity against human progesterone receptor in CV-1 cells; type: functional, cell-based

Row | Compound | Ki (Progesterone receptor [1]) [nM] | Ratio (Homo sapiens [2]) | Ki (Glucocorticoid receptor [3]) [nM] | IC50 (Glucocorticoid receptor [4]) [nM] | EC50 (Progesterone receptor [5]) [nM] | Ratio (Homo sapiens [6]) | Efficacy [7] [%] | Ratio (Homo sapiens [8]) | EC50 (Progesterone receptor [10]) [nM] | IC50 [9] [nM] | Efficacy (Estrogen receptor) [%]
1 | CC1=CC(C)(C)Nc2ccc3c(c21)/C(=C/c1ccncc1C)Oc1ccc(F)cc1-3 | 1.4 | 54 | 232 | 245 | 4.6 | 511 | 138 | 255 |  | 363 | 44
2 | CCc1ccccc1/C=C1\Oc2ccc(F)cc2-c2ccc3c(c21)C(C)=CC(C)(C)N3 | 2.3 | 39 | 270 | 77 | 18 | 167 | 161 | > 1000 | 2 | 334 | 
3 | CC1=CC(C)(C)Nc2ccc3c(c21)/C(=C/c1ccsc1)Oc1ccc(F)cc1-3 | 1.3 | 141 | 84 | 100 | 5.5 | > 1000 | 174 | > 1000 | 0.71 | 1900 | 36

Further lines, with some results ahead:

Row | Ki (Progesterone receptor [1]) [nM] | Ratio (Homo sapiens [2]) | Ki (Glucocorticoid receptor [3]) [nM] | IC50 (Glucocorticoid receptor [4]) [nM] | EC50 (Progesterone receptor [5]) [nM] | Ratio (Homo sapiens [6]) | Efficacy [7] [%] | Ratio (Homo sapiens [8]) | EC50 (Progesterone receptor [10]) [nM] | Compound | IC50 [9] [nM] | Efficacy (Estrogen receptor) [%]
4 | 0.61 | 119 | 321 | 250 | 11 | > 1000 | 171 | > 1000 | 2.1 | CC1=CC(C)(C)Nc2ccc3c(c21)/C(=C/c1ccccc1)Oc1c(F)cccc1-3 |  | 
5 | 1.5 | 212 | 232 | 297 | 9 | > 1000 | 163 | > 1000 | 1.4 | CC1=CC(C)(C)Nc2ccc3c(c21)/C(=C/c1ccccc1C)Oc1c(F)cccc1-3 | 1850 | 41
